Calls of active or inactive are those of the source. The calls are words filed in the database; no cut-off is given here.
What was measured:
[1] = biological target: Voltage-gated inwardly rectifying potassium channel KCNH2 (Homo sapiens, UniProt Q12809); assay: Inhibition of human ERG
[2] = biological target: T1, Delta-type opioid receptor (Homo sapiens, UniProt P41143); assay: Agonist activity at delta opioid receptor expressed in CHO cells assessed as inhibition of forskolin-stimulated cAMP production by ALPHAscreen assay; format: functional, cell-based
How it was run: (§1)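 CHO cells stably expressing a Flp-In delta opioid receptor construct, grown in DMEM/F12 with 2 mM L-glutamine, 500 µg/ml hygromycin and 10% heat-inactivated FBS. Cells resuspended at 8000 cells/well in HEPES pH 7.4/HBSS buffer with 0.1% BSA, 10 mM MgCl2 and 0.5 mM IBMX. Forskolin 20 µM final, 30 min. cAMP read by ALPHAscreen with biotin-cAMP competition after overnight incubation. EC50 from percentage agonist activity.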

[3] = Metabolic stability in human liver microsomes assessed as intrinsic clearance; format: ADME, Microsome
[4] = Selectivity for human recombinant DOR over mu opioid receptor
Mu-type opioid receptor = Mu-type opioid receptor (Homo sapiens, UniProt P35372); assay: Agonist activity at mu opioid receptor; format: functional
[5] = biological target: T1, Delta-type opioid receptor; assay: Agonist activity at human recombinant delta opioid receptor expressed in CHO cells assessed as inhibition of forskolin-stimulated cAMP production by ALPHAscreen assay relative to BW373U86; format: functional, cell-based; how it was run: as §1
Clearance in rat = conditions: in vivo
Canis familiaris = species on record: Canis familiaris; assay: Effect on QTC prolongation in Beagle dog at 291 nM free plasma concentration; format: functional, organism-based; conditions: Canis lupus familiaris
Rattus norvegicus = species on record: Rattus norvegicus; assay: Inhibition of neuropathic pain in rat electromyography model; format: functional
How it was run: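 Rat electromyography (EMG) pain model. Agonist given by infusion protocol (bolus + continuous infusion) at 76 µg/kg + 72 µg/kg/hr, 240 µg/kg + 290 µg/kg/hr, or 660 µg/kg + 920 µg/kg/hr to reach target plasma levels. Mean free plasma concentration measured at each dose. Read-out: EMG response inhibition relative to control animals.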

T1 sequence (P41143 whole entry): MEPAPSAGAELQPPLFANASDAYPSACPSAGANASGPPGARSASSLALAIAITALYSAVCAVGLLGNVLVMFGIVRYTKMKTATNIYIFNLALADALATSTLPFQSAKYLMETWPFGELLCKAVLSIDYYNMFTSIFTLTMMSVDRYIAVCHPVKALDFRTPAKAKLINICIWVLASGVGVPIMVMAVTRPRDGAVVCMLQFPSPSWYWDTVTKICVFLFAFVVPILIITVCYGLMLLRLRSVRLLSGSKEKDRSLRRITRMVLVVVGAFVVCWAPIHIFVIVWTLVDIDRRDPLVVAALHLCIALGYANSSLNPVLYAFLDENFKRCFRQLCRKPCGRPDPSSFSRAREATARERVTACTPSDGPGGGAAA
Sequence of Voltage-gated inwardly rectifying potassium channel KCNH2 (Q12809 whole entry): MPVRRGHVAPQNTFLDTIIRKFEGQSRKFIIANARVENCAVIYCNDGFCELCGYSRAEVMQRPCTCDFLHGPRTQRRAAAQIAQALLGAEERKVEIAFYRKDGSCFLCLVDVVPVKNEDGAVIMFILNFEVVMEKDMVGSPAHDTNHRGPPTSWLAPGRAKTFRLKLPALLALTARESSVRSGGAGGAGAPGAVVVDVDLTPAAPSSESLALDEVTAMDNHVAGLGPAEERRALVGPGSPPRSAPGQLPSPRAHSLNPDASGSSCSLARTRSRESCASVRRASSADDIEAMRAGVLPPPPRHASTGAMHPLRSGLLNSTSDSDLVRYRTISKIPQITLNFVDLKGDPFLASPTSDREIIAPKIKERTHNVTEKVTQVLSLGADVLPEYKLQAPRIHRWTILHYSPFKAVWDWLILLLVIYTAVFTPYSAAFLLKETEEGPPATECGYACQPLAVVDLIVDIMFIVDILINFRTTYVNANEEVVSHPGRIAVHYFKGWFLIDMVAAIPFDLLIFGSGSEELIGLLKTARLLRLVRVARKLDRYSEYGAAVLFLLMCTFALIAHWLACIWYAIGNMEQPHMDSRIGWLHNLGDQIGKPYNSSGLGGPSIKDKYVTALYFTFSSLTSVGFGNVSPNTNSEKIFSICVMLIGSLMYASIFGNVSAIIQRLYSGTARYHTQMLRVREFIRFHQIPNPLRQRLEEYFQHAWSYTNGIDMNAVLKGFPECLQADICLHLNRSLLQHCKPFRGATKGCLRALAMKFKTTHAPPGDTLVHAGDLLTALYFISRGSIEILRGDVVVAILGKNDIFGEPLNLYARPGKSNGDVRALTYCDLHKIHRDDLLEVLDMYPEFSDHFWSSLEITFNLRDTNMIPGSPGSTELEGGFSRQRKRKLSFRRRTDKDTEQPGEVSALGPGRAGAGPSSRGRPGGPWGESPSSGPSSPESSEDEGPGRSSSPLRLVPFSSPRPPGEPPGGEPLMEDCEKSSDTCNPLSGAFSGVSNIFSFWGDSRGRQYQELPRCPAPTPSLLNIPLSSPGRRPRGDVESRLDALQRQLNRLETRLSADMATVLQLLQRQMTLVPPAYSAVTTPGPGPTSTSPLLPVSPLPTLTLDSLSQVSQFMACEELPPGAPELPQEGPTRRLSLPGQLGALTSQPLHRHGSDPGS
Sequence of Mu-type opioid receptor (P35372 whole entry): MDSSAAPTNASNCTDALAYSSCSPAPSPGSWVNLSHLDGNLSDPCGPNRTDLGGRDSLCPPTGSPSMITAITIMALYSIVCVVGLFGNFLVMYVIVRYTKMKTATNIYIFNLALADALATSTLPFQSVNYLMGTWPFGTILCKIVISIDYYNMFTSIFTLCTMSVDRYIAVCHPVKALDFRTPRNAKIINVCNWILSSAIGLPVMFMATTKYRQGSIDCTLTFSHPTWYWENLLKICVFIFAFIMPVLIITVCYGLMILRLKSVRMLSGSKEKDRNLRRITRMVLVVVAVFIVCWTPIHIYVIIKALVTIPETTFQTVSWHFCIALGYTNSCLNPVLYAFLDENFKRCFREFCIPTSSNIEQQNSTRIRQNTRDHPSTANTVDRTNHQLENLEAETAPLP

EC50 [2] [nM]	microsomal CLint [3] [µL/min/mg]	fold change (FC) [4]	Compound	Ki [1] [nM]	also measured
60	14	50	Nc1ccnc(N2CCC(NC(=O)c3ccccn3)(c3ccccc3)CC2)c1	548	
24	62	17	CCOC(=O)N1CCN(C(=O)C2(c3ccccc3)CCN(c3cc(N)ccn3)CC2)CC1		
17	40	50	COc1ccc(CNC(=O)C2(c3ccccc3)CCN(c3cc(N)ccn3)CC2)cc1		
5	22		Nc1ccnc(N2CCC(C(=O)Nc3ccc4ccccc4n3)(c3ccccc3)CC2)c1		
59	10	50	Nc1ccnc(N2CCC3(CC2)OC(c2ccccc2)c2ccccc23)c1 (stereo unspecified)	18	
263	< 7	50	CC(=O)C1(c2ccccc2)CCN(c2cc(N)ccn2)CC1		EC50 (Mu-type opioid receptor): > 10000 nM; Emax [5]: 100%
13	46	50	Nc1ccnc(N2CCC(C(=O)N3CCc4ccccc4C3)(c3ccccc3)CC2)c1		
171	13	50	Nc1ccnc(N2CCC(NC(=O)[C@@H]3CCCO3)(c3ccccc3)CC2)c1		
14	43	50	COc1ccc(C(=O)NC2(c3ccccc3)CCN(c3cc(N)ccn3)CC2)c(OC)c1		
59	69	50	COc1ccc(C(=O)NC2(c3ccccc3)CCN(c3cc(N)ccn3)CC2)cc1Cl	343	

Further lines, the molecule ahead of its results:

Compound	EC50 [2] [nM]	microsomal CLint [3] [µL/min/mg]	fold change (FC) [4]	Ki [1] [nM]	also measured
Nc1ccnc(N2CCC(N(C(=O)C3CCCCC3)c3ccccn3)CC2)c1		80			
Nc1ccnc(N2CCC(n3c(=O)n(CC4CC4)c4cccnc43)CC2)c1		13		746	
COc1ccc(-n2c(=O)n(C3CCN(c4cc(N)ccn4)CC3)c3ncccc32)cc1		23		865	
Nc1ccnc(N2CCC(N(C(=O)C3CC3)c3ccccn3)CC2)c1		< 7			
Nc1ccnc(N2CCC(n3c(=O)n(-c4ccccc4)c4cccnc43)CC2)c1		19		903	
CCN(CC)C(=O)[C@H]1OC2(CCN(c3cc(N)ccn3)CC2)c2ccccc21	12	13	50	> 10000	
Nc1ccnc(N2CCC3(CC2)OCc2ccccc23)c1	308		50		
Nc1ccnc(N2CCC(n3c(=O)n(Cc4ccccc4)c4cccnc43)CC2)c1		20			
COc1cccc(C(=O)N(c2ccccn2)C2CCN(c3cc(N)ccn3)CC2)c1		17		9690	
CN(C)C(=O)[C@H]1CC2(CCN(c3cc(N)ccn3)CC2)c2ccccc21	27	< 7	50		clearance (Clearance in rat): > 70 mL/min/kg; Activity (Canis familiaris): Active; inhibition (INH) (Rattus norvegicus): 60%
COc1cccc(C2(C)CN(c3cc(N)ccn3)C2)c1	846		2	1840	
COc1ccc(C(=O)N(c2cc(C)ccn2)C2CCN(c3cc(N)ccn3)CC2)cc1		12			

— ChEMBL document CHEMBL1153304, “2,4-Diaminopyridine delta-opioid receptor agonists and their associated hERG pharmacology” (Bioorg Med Chem Lett, 2009)
